A selection: hits, their analogues and other compounds. The true share with any hit is near 6.8%.
MKP-1 inh = inhibitors of human MKP-1 phosphatase | hit rate 0.15% among 65,000 | inhibition, %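 (compounds tested at a single concentration somewhere between 10 and 100 µM)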 | P28562 | recombinant MKP-1, OMFP hydrolysis fluorescence | AID 374;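 active means inhibition above about 50%, limit read from the data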;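 further: 0% = DMSO max control wells and 100% = wells with enzyme stopped by NaOH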
Target sequence (P28562 whole entry, looked up): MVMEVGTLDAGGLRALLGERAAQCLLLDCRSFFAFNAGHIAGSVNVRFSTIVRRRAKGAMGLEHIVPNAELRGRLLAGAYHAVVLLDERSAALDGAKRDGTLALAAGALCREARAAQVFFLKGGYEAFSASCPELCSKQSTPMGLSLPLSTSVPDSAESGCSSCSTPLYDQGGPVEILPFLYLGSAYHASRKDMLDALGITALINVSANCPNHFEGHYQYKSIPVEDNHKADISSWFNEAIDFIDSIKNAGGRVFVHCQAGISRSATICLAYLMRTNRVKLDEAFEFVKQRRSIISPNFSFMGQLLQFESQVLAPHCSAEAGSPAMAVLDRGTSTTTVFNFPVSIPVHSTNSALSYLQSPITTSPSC
Cdc25B inh = human M-phase inducer phosphatase 2 inhibition; P30305; recombinant Cdc25B, OMFP fluorescence Ex485/Em525; inhibition, %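 (compounds tested at 10 µM final in the well)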; hit rate 0.1% among 65,000; AID 368; in the data active means inhibition above about 50%
HEK293 NFkB inh = inhibitors of the PMA/ionomycin-induced NF-kB reporter in HEK293 cells; HEK-293 NF-kB luciferase reporter, luminescence; inhibition, % at 3 µM; hit rate 0.21% among 62,000; AID 465;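 active means inhibition above the mean of all tested compounds plus 3 SD, cut at about 40% in these data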;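 further: 0% = stimulated DMSO wells and 100% = 10 µM reference inhibitor 5653914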
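System: NF-kB luciferase reporter HEK-293 cells | Replication: Single test | Control set: DMSO vs reference inhibitor | Evaluation: % inhibition | Schedule: 1 h pretreatment, 16 h stimulation, 37 °C | Probe or stimulus: PMA with ionomycin | Compound dosing: One dose, 3 µM | Detection: Luciferase luminescence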
M1 agonist = agonists of M1 muscarinic receptor; CHO-M1 cells, Fluo-4 calcium fluorescence, agonist mode; stronger effect = higher value; B-score at 10 µM; hit rate 3% among 64,000; AID 626;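 active means fluorescence rise, raw or as B-score row- and column-corrected plate score, outside the 99.7% band of its plate's samples, either direction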
Her2 expr inh = inhibitors of human Her2 kinase expression. P04626. HER2 level % of control, % at 10 µM. SKBR-3 HER2 protein level, AlphaScreen, 18-24 h; stronger effect = lower value. hit rate 0.69% among 65,000. AID 645;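 active means HER2 level under 5% of the carrier-only control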;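 further: 100% = DMSO carrier and 0% = 500 nM PU-H71 HSP90 inhibitor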
M1 antagonist = M1 muscarinic receptor (rat) antagonism; P08482; B-score at 10 µM; hit rate 3.4% among 64,000; CHO-M1 cells, Fluo-4 calcium, ACh EC80 antagonist mode; stronger effect = lower value;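 active means calcium fluorescence response, raw or row-and-column corrected B-score, differing from the plate sample mean either way at a set confidence level, mostly lower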
M1 antag conf = M1 muscarinic receptor (rat) antagonism, confirmed | calcium response (max-min fluorescence) at 10 µM | hit rate 43% among 1,700 | AID 677 | CHO-M1 cells, Fluo-4 calcium, ACh EC80 antagonism; stronger effect = lower value | shares compounds with M1 antagonist;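 active means calcium response below the same-plate mean of wells given acetylcholine alone at its 80%-effect dose, minus 3 SD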;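 further: raw fluorescence intensity difference in arbitrary instrument units and not normalized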
mGluR4 antag = acts on human mGluR4 in M1 antagonist selectivity test | shares compounds with M1 antagonist | CHO-mGluR4 calcium flux, Fluo-4 fluorescence, glutamate EC80; stronger effect = lower value | fluorescence response (max-min) at 10 µM | hit rate 0.9% among 1,700 | AID 678;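 active means fluorescence response below the plate's average for near-maximal glutamate wells, less 3 SD of those wells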;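 further: raw unnormalized fluorescence span taken in the window right after glutamate addition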
An asterisk follows results filed as active; / = no result shown.

SMILES | MKP-1 inh | Cdc25B inh | HEK293 NFkB inh | M1 agonist | Her2 expr inh | M1 antagonist | M1 antag conf | mGluR4 antag
CC1CCCCN1CCNC(=O)c1ccc2c(=O)n(CCc3ccccc3)c(=O)[nH]c2c1 (configuration not stated) | -20 | -6 | 7 | -1.4 | / | -0.85 | / | /
Cc1nn(C(C)C(=O)O)c(=O)c2c1sc1ccccc12 (configuration not stated) | 29 | 4 | 7 | 0.51 | 86 | -0.44 | / | /
C=CCOc1c(Br)cc(CNn2nnnc2N)cc1OC | 4 | -8 | 14 | -0.56 | 50 | -0.0082 | / | /
Cc1cc(C(=O)OCC(=O)NC2CCS(=O)(=O)C2)c(C)n1-c1ccccc1 (configuration not stated) | 19 | -7 | 14 | 0.22 | 84 | -1.7 | / | /
O=C(NCc1ccc2c(c1)OCO2)C1CC(=O)N(C2CCCC2)C1 (configuration not stated) | 2 | -10 | -4 | -0.56 | 76 | -2.9* | 515 | 222
CCc1nc(Nc2ccncc2)c2oc3ccccc3c2n1 | -13 | 4 | -2 | -0.59 | 61 | -2.4* | 441* | 242
CC(C)(C)c1csc(NC(=O)Cn2cnc3ccccc3c2=O)n1 | 9 | 0 | 13 | 2.5 | 40 | -0.53 | / | /
Cc1nc2ccccc2nc1N1CCCCC1 | 11 | -12 | -1 | 0.21 | 125 | 1.1 | / | /
O=C(Nc1ccc2snnc2c1)N1CCOCC1 | -3 | -5 | -1 | -1.4 | 98 | -2.4* | 599 | 208
CN1CCN(S(=O)(=O)c2ccc(NC(=O)c3cccc(S(=O)(=O)N4CCCC4)c3)cc2)CC1 | 3 | -7 | 0 | -0.36 | 87 | -16* | 43* | 210
O=c1ccc2cc3c([nH]c4ccc(Br)cc43)oc-2c1O | 6 | 10 | 3 | 0.23 | 108 | -1.4* | 629 | 227
CC(=O)Nc1ccc(SCC(=O)c2cc(C)n(Cc3cccs3)c2C)cc1 | 1 | -27 | 13 | 0.29 | 90 | 0.057 | / | /
COc1ccc2nc(NC(=O)C(NS(=O)(=O)c3cccs3)C(C)C)sc2c1 (configuration not stated) | -7 | -10 | -7 | -0.077 | 80 | 0.42 | / | /
CC(=O)NCCn1c(SCc2cc(=O)n3cc(Cl)ccc3n2)nc2ccccc2c1=O | 30 | -1 | 6 | -1 | 105 | 1.6 | / | /
COC(=O)C(C(=O)OC)C(C(C)C)C(C(=O)OC)C(=O)OC | 4 | -1 | / | 1.1 | 82 | 0.0079 | / | /
COc1cc2[nH]c3c(=O)n(CCN(C(C)C)C(C)C)cnc3c2cc1OC | -2 | 3 | / | 0.72 | 138 | -4.6* | 542 | 171
COC(=O)c1cc(NC(=O)C2COc3ccccc3O2)cc(C(=O)OC)c1 (configuration not stated) | 7 | -11 | 26 | 0.27 | 114 | -13* | 668 | 216
COc1cccc(NC(=O)CSc2nnc(-c3cc(C)n(-c4ccccc4)c3C)o2)c1 | 26 | -5 | 41* | 0.21 | 61 | -2.6* | 504 | 237
CCCCOc1ccc(CN2CCCCC2)cc1 | 0 | -7 | 3 | -0.26 | 110 | -5.1* | 283* | 262
CCN=C1SC(C(N)=O)CC(=O)N1CC (configuration not stated) | -4 | -10 | 10 | -0.13 | 132 | -15* | 651 | 207
Cc1ccc2[nH]c3c(c2c1)CN(C(=O)CN1CCSCC1)CC3 | 16 | -2 | 1 | 1.4 | 88 | -3.1* | 476 | 223
O=C(NCC1COc2ccccc2O1)Nc1ccccc1F (configuration not stated) | 21 | -15 | 0 | 0.35 | 108 | 0.36 | / | /
O=C(Nc1ccc(Cl)cc1)N1CCN(c2ccc3nnc(-c4ccc(F)cc4)n3n2)CC1 | 33 | 12 | 11 | 0.73 | 93 | -4.4* | 386* | 258
CCCCn1cnc2sc3c(c2c1=N)CCCC3 | 5 | -11 | 18 | -0.66 | 92 | -2.5* | 580 | 221
COC(=O)CCCc1nc2ccccc2s1 | -20 | -11 | 14 | -1.1 | 96 | -2.5* | 633 | 239
SMILES | MKP-1 inh | Cdc25B inh | HEK293 NFkB inh | M1 agonist | Her2 expr inh | M1 antagonist | M1 antag conf | mGluR4 antag
O=C(c1ccc2nc(N3CCCCC3)sc2c1)N1CCN(Cc2ccc3c(c2)OCO3)CC1 | 4 | -10 | 7 | -2.1 | 66 | -0.95* | 366 | 219
CCCc1nn(C)c2c1C(c1ccncc1)C(C#N)=C(N)O2 (configuration not stated) | -21 | -4 | 2 | 0.45 | 92 | -0.015 | / | /
N#Cc1cn(Cc2ccccc2)c2ccccc12 | -5 | -4 | 8 | -0.64 | 99 | -1.9* | 582 | 239
Cc1c(C(=O)OCCN2CCCCC2)oc2ccccc12 | -37 | -12 | -2 | 0.61 | 92 | -10* | 13* | 226
Cc1nn2c(-c3cccc(NC(=O)CSc4nc5ccccc5o4)c3)nnc2c2ccccc12 | 33 | -5 | 17 | 0.85 | 93 | -0.95 | / | /
Cc1nnc(SCCn2c(N3CCN(Cc4ccccc4)CC3)nc3c2c(=O)[nH]c(=O)n3C)s1 | 32 | -6 | -17 | -1.3 | 103 | -4.1* | 588 | 246
CN(CC(=O)N1CCCc2c1c(=O)oc1ccc(O)cc21)Cc1ccccc1 | -4 | 23 | 12 | 0.74 | 80 | -6.5* | 467* | 212
CSc1ccccc1NC(=O)c1ccco1 | 22 | -15 | 13 | -0.12 | 101 | 0.3 | / | /
Cc1cc(C)c(NC(=O)CSc2nnc(-c3ccncc3)n2Cc2ccco2)c(Cl)c1 | 11 | -5 | 10 | 0.031 | 105 | -0.36 | / | /
CC1(C)CC(=O)C(C=Nc2ccc(O)cc2)=C(O)C1 | -10 | -10 | 21 | -0.053 | 94 | -2.2* | 644 | 249
Cc1ccc(C)c(OCCCN2CCCC2)c1 | -6 | -10 | 13 | -1.8 | 155 | -3* | 511* | 265
CCCOC(=O)C1[C@H]2C(=O)N(CC3CCCO3)C[C@]23C=C[C@H]1O3 (some centres not stated) | -3 | -2 | -8 | -0.8 | 83 | 0.28 | / | /
CCOC(=O)CSc1cc(C)nc(NC(C)=O)n1 | -9 | -2 | 24 | 0.34 | 102 | 0.066 | / | /
Cc1ccccc1CS(=O)(=O)CCC(=O)NCCCN1CCN(c2ccccc2F)CC1 | 6 | 2 | 11 | 0.16 | 81 | -0.36 | / | /
O=C(CCN1CCC(c2ccccc2)C1)c1cccs1 (configuration not stated) | 14 | -18 | 3 | 0.01 | -45* | -5.1* | 514 | 191
CC(C)COC(=O)c1cc(=O)[nH]c2ccccc12 | 9 | -2 | 7 | 0.5 | 106 | -0.073 | / | /
